Laboratory results reported in ChEMBL document CHEMBL1154352, “Toll-like receptor 7 selective synthetic oligoribonucleotide agonists: synthesis and structure-activity relationship studies” (J Med Chem, 2009).
Calls of active or inactive are those of the source. The rule behind the calls is not given here.

Assays:
Homo sapiens [1] = species on record: Homo sapiens; test: Immunostimulatory activity in human mDC assessed as induction of IFNalpha at 100 ug/ml after 24 hrs; assay type: functional
Outline: (§1)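 Human mDCs isolated from PBMCs by CD19+ B-cell depletion then BDCA1 positive selection; plated at 1 × 10^6 cells/mL, compounds in PBS, 37 °C for 24 h; supernatant cytokines by human Luminex multiplex. Representative of four independent experiments.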

PBMC [2] = test: Immunomodulatory activity in human PBMC assessed as induction of IL1-beta after 24 hrs; assay type: functional, cell-based
Outline: (§2)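 Human PBMCs plated at 5 × 10^6 cells/mL; compounds dissolved in PBS added at various concentrations, 37 °C for 24 h. Supernatant cytokines/chemokines quantified with human Luminex multiplex kit.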

PBMC [3] = test: Immunomodulatory activity in human PBMC assessed as induction of IL12 at 50 ug/ml after 24 hrs; assay type: functional, cell-based; outline: as §2
[4] = Metabolic stability in human serum assessed as full length product remaining after 10 mins by HPLC; assay type: ADME, cell-free; conditions: read-out: Stability
Outline: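 About 0.5 A260 units compound in 1% human serum in PBS, 37 °C; aliquot taken at 10 min, analysed by anion-exchange HPLC for percent intact full-length product.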

Homo sapiens [5] = species on record: Homo sapiens; test: Immunostimulatory activity in human pDC assessed as induction of IL6 at 100 ug/ml after 24 hrs; assay type: functional
Outline: (§3)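 Human pDCs plated at 1 × 10^6 cells/mL; compounds in PBS added, 37 °C for 24 h; supernatant cytokines/chemokines by human Luminex multiplex kit.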

PBMC [6] = test: Immunomodulatory activity in human PBMC assessed as induction of MIP1alpha at 50 ug/ml after 24 hrs; assay type: functional, cell-based; outline: as §2
[7] = target: Toll-like receptor 3 (Homo sapiens) (UniProt O15455); test: Activation of human TLR3 expressed in HEK293 assessed as induction of NF-kappaB activity reporter gene assay; assay type: cell-based
Chain of Toll-like receptor 3 (Homo sapiens) (O15455 whole entry): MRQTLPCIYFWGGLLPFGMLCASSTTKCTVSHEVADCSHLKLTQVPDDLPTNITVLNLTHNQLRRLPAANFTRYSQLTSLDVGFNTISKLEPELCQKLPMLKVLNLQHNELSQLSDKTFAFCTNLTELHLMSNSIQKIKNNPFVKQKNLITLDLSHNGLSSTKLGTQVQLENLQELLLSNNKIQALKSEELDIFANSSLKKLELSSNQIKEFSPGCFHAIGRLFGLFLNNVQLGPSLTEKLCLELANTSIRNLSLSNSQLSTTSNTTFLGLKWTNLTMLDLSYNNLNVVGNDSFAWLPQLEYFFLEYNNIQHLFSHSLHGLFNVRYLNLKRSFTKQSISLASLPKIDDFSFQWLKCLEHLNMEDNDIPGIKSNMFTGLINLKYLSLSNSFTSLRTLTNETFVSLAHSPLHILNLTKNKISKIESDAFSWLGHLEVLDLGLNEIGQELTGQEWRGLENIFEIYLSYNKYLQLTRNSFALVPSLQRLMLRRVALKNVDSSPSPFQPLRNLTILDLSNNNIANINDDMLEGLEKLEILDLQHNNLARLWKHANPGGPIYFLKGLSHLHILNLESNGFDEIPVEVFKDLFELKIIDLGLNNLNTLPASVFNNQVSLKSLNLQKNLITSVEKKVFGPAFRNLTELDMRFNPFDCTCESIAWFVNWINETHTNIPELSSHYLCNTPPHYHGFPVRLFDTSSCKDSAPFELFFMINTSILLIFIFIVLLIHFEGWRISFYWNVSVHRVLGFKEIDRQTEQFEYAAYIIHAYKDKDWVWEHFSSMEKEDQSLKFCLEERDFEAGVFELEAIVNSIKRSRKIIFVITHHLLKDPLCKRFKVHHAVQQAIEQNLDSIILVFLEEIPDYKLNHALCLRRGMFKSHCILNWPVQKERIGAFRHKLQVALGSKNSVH

PBMC [8] = test: Immunomodulatory activity in human PBMC assessed as induction of TNFalpha after 24 hrs; assay type: functional, cell-based; outline: as §2
PBMC [9] = test: Immunomodulatory activity in human PBMC assessed as induction of IFNalpha at 50 ug/ml after 24 hrs; assay type: functional, cell-based; outline: as §2
PBMC [10] = test: Immunomodulatory activity in human PBMC assessed as induction of MCP1 after 24 hrs; assay type: functional, cell-based; outline: as §2
PBMC [11] = test: Immunomodulatory activity in human PBMC assessed as induction of MIP1beta at 50 ug/ml after 24 hrs; assay type: functional, cell-based; outline: as §2
PBMC [12] = test: Immunomodulatory activity in human PBMC assessed as induction of IL1-beta at 50 ug/ml after 24 hrs; assay type: functional, cell-based; outline: as §2
Homo sapiens [13] = species on record: Homo sapiens; test: Immunostimulatory activity in human pDC assessed as induction of IFNalpha at 100 ug/ml after 24 hrs; assay type: functional; outline: as §3
[14] = target: T1, Toll-like receptor 8 (Homo sapiens) (UniProt Q9NR97); test: Activation of human TLR8 expressed in HEK293XL assessed as fold induction of NF-kappaB activity at 50 ug/ml after 18 hrs by reporter gene assay relative to control
T1 sequence (whole entry): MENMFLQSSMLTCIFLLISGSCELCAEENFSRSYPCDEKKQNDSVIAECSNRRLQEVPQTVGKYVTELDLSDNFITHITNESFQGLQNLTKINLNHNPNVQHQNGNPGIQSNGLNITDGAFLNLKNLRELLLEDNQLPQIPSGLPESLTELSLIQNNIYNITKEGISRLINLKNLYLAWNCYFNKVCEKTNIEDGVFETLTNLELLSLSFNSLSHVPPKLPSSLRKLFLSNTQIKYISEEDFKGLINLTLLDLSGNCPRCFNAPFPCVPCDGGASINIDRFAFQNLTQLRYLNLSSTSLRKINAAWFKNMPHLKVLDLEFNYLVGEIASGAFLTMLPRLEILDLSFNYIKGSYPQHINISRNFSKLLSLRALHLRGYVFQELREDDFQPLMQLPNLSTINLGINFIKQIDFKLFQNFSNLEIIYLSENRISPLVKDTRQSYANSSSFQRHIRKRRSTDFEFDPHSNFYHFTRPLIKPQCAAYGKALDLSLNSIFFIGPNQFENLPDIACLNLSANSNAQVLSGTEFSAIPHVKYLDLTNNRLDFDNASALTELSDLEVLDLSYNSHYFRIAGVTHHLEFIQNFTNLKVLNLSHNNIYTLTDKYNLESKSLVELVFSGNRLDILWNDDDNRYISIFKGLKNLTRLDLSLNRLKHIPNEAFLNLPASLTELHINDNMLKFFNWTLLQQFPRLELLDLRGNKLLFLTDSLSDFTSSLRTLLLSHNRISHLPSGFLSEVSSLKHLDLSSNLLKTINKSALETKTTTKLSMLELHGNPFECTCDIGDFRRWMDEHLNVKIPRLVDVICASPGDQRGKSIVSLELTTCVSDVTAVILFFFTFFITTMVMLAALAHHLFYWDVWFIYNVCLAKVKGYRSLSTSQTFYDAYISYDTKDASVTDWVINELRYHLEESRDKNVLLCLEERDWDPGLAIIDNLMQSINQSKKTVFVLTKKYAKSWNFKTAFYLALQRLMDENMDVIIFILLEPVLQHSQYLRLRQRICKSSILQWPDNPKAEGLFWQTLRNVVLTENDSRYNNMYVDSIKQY
Outline: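 HEK293 cells stably expressing human TLR7 or TLR8, transiently transfected with SEAP reporter plasmid; medium replaced, SIMRA compounds added, 18 h incubation. Supernatant SEAP measured by QuantiBlue; expressed as fold increase in NF-κB activity over PBS control. Tabulated data at 50 μg/mL, representative of three independent experiments.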

PBMC [15] = test: Immunomodulatory activity in human PBMC assessed as induction of MIP1beta after 24 hrs; assay type: functional, cell-based; outline: as §2
Homo sapiens [16] = species on record: Homo sapiens; test: Immunostimulatory activity in human mDC assessed as induction of IL12 at 100 ug/ml after 24 hrs; assay type: functional; outline: as §1
Mus musculus = test: Immunomodulatory activity in C57BL/6 mouse assessed as induction of IL12 release at 25 mg/kg, sc after 2 hrs by ELISA; assay type: functional, organism-based; parameters: dose 25 mg/kg
Outline: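 Female C57BL/6 wild-type mice, 5–8 weeks old, n=3; compounds given subcutaneously at 10 or 25 mg/kg. Retro-orbital blood at 2 h; serum cytokines by mouse Luminex multiplex or IL-12 ELISA.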

Homo sapiens [17] = species on record: Homo sapiens; test: Immunostimulatory activity in human mDC assessed as induction of IL6 at 100 ug/ml after 24 hrs; assay type: functional; outline: as §1
PBMC [18] = test: Immunomodulatory activity in human PBMC assessed as induction of TNFalpha at 50 ug/ml after 24 hrs; assay type: functional, cell-based; outline: as §2
Homo sapiens [19] = species on record: Homo sapiens; test: Immunostimulatory activity in human mDC assessed as induction of TNFalpha at 100 ug/ml after 24 hrs; assay type: functional; outline: as §1
PBMC [20] = test: Immunomodulatory activity in human PBMC assessed as induction of IL6 at 50 ug/ml after 24 hrs; assay type: functional, cell-based; outline: as §2
Homo sapiens [21] = species on record: Homo sapiens; test: Immunostimulatory activity in human pDC assessed as induction of IP10 at 100 ug/ml after 24 hrs; assay type: functional; outline: as §3
PBMC [22] = test: Immunomodulatory activity in human PBMC assessed as induction of MCP1 at 50 ug/ml after 24 hrs; assay type: functional, cell-based; outline: as §2
Homo sapiens [23] = species on record: Homo sapiens; test: Immunostimulatory activity in human mDC assessed as induction of IP10 at 100 ug/ml after 24 hrs; assay type: functional; outline: as §1
PBMC [24] = test: Immunomodulatory activity in human PBMC assessed as induction of IP10 at 50 ug/ml after 24 hrs; assay type: functional, cell-based; outline: as §2

**Q.** Which Activity (Homo sapiens [1]) does the source give for `Nc1ccn([C@@H]2O[C@H](COP(=O)(S)O[C@H]3[C@@H](O)[C@H](n4cnc5c(N)ncnc54)O[C@@H]3COP(=O)(S)O[C@H]3[C@@H](O)[C@H](n4ccc5c(=O)[nH]c(N)nc54)O[C@@H]3COP(=O)(S)O[C@H]3[C@@H](O)[C@H](n4ccc(=O)[nH]c4=O)O[C@@H]3COP(=O)(S)O[C@H]3[C@@H](O)[C@H](n4ccc(=O)[nH]c4=O)O[C@@H]3COP(=O)(S)O[C@H]3[C@@H](O)[C@H](n4cnc5c(N)ncnc54)O[C@@H]3COP(=O)(S)O[C@H]3[C@@H](O)[C@H](n4cnc5c(N)ncnc54)O[C@@H]3CO)[C@@H](OP(=O)(S)OC[C@H]3O[C@@H](n4ccc5c(=O)[nH]c(N)nc54)[C@H](O)[C@@H]3OP(=O)(S)OC[C@H]3O[C@@H](n4ccc(N)nc4=O)[C@H](O)[C@@H]3OP(=O)(S)OC[C@H]3O[C@@H](n4ccc(=O)[nH]c4=O)[C@H](O)[C@@H]3OP(=O)(S)OC[C@H]3O[C@@H](n4ccc(=O)[nH]c4=O)[C@H](O)[C@@H]3OP(=O)(S)OCC(O)COP(=O)(S)O[C@H]3[C@@H](O)[C@H](n4ccc(=O)[nH]c4=O)O[C@@H]3COP(=O)(S)O[C@H]3[C@@H](O)[C@H](n4ccc(=O)[nH]c4=O)O[C@@H]3COP(=O)(S)O[C@H]3[C@@H](O)[C@H](n4ccc(N)nc4=O)O[C@@H]3COP(=O)(S)O[C@H]3[C@@H](O)[C@H](n4ccc5c(=O)[nH]c(N)nc54)O[C@@H]3COP(=O)(S)O[C@H]3[C@@H](O)[C@H](n4ccc(N)nc4=O)O[C@@H]3COP(=O)(S)O[C@H]3[C@@H](O)[C@H](n4cnc5c(N)ncnc54)O[C@@H]3COP(=O)(S)O[C@H]3[C@@H](O)[C@H](n4ccc5c(=O)[nH]c(N)nc54)O[C@@H]3COP(=O)(S)O[C@H]3[C@@H](O)[C@H](n4ccc(=O)[nH]c4=O)O[C@@H]3COP(=O)(S)O[C@H]3[C@@H](O)[C@H](n4ccc(=O)[nH]c4=O)O[C@@H]3COP(=O)(S)O[C@H]3[C@@H](O)[C@H](n4cnc5c(N)ncnc54)O[C@@H]3COP(=O)(S)O[C@H]3[C@@H](O)[C@H](n4cnc5c(N)ncnc54)O[C@@H]3CO)[C@H]2O)c(=O)n1` (stereo not given in full) here?
**A.** Active

**Q.** What about the Activity (PBMC [2]) of the same molecule?
**A.** Dose-dependent effect

**Q.** And the Activity (PBMC [3])?
**A.** 320 pg/mL

**Q.** What about the remaining at 10 min [4] of the same molecule?
**A.** 80%

**Q.** And the Activity (Homo sapiens [5])?
**A.** Active

**Q.** And the Activity (PBMC [6])?
**A.** 2230 pg/mL

**Q.** What about the Activity [7] of the same molecule?
**A.** inactive

**Q.** What about the Activity (PBMC [8]) of the same molecule?
**A.** Dose-dependent effect

**Q.** What about the Activity (PBMC [9]) of the same molecule?
**A.** 149 pg/mL

**Q.** What about the Activity (PBMC [10]) of the same molecule?
**A.** Dose-dependent effect

**Q.** And the Activity (PBMC [11])?
**A.** 5500 pg/mL

**Q.** What about the Activity (PBMC [12]) of the same molecule?
**A.** 117 pg/mL

**Q.** What about the Activity (Homo sapiens [13]) of the same molecule?
**A.** Active

**Q.** And the fold change (FC) [14]?
**A.** 0.3

**Q.** And the Activity (PBMC [15])?
**A.** Dose-dependent effect

**Q.** What about the Activity (Homo sapiens [16]) of the same molecule?
**A.** Active

**Q.** And the Activity (Mus musculus)?
**A.** Active

**Q.** What about the Activity (Homo sapiens [17]) of the same molecule?
**A.** Active

**Q.** And the Activity (PBMC [18])?
**A.** 104 pg/mL

**Q.** What about the Activity (Homo sapiens [19]) of the same molecule?
**A.** Active

**Q.** And the Activity (PBMC [20])?
**A.** 1750 pg/mL

**Q.** What about the Activity (Homo sapiens [21]) of the same molecule?
**A.** Active

**Q.** What about the Activity (PBMC [22]) of the same molecule?
**A.** 49600 pg/mL

**Q.** What about the Activity (Homo sapiens [23]) of the same molecule?
**A.** Active

**Q.** What about the Activity (PBMC [24]) of the same molecule?
**A.** 453 pg/mL
